Data reported in publication PMC3743796 (Open journal of clinical diagnostics, 2013).
No end group written: not given here.

Legend:
[1] = test system: endothelial and tumor cells; assay: Cell migration/invasion assays, endothelial and tumor cells; assay type: cell-based, human; conditions: SCNH2 10 pM, APL-13 10 nM, SM inhibitors 10 μM, n = 3
How it was run: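 Chemotaxis plates: agonist peptides and 10 μM small-molecule inhibitors or 100 μg/ml immune IgG in FBS-free medium in the lower wells; 8000-10,000 cells/well (e.g. HUVEC) in FBS-free medium on the upper membrane, uncoated for migration or rat-tail collagen I-coated for invasion. Incubated 5-24 h at 37 °C/5% CO2/100% humidity. Membranes methanol-fixed, stained with 0.5% crystal violet, upper cells removed, underside cells photographed and counted.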

PI3K/Akt in MCF-7 cells = assay: Western blot, peptide-induced PI3K/Akt phosphorylation in MCF-7; assay type: cell-based, human
PI3K/Akt in HMEC-1 cells = assay: Western blot, peptide-induced PI3K/Akt phosphorylation in HMEC-1; assay type: cell-based, human
[2] = test system: p44/42 MAPK signaling pathway in MCF-7 cells
[3] = test system: p44/42 MAPK in HMEC-1 cells
[4] = test system: P-p44/42 MAPK in NMuMG cells; assay: Western blot, phosphorylation of p44/42 MAPK in NMuMG; assay type: cell-based, murine; conditions: maximum of dose response
HUVEC cells = assay: Cell migration assay, HUVEC; assay type: cell-based, human; conditions: for peptide response hierarchy in molar potency for mediating cell movement: HUVEC migration
How it was run: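 Transwell-type chemotaxis plate with uncoated membrane. Test peptides and VEGF-A, at a range of concentrations, in FBS-free medium in bottom wells; 8000–10,000 HUVEC/well in FBS-free medium on top. Incubated 5–24 h at 37°C/5% CO2/100% humidity. Membranes methanol-fixed 5 min and stained with 0.5% crystal violet; upper cells removed. Bottom adherent cells photographed and counted.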

[5] = test system: CAM of 10-day-old shell-less embryos; assay: Chorioallantoic membrane in chick embryo; assay type: in vivo; conditions: 66 hours
[6] = test system: SCNH2 receptor in enriched MB435 cells; assay: FACS binding inhibition assay with bSCNH2/SA488, enriched MB435; set-up: species or system human; conditions: enriched MB435, 50 μM peptide, 5 μM bSCNH2 + 10 μg/ml SA488, FACS
rat aortic rings = assay: Rat aortic ring assay; assay type: cell-based; conditions: 6 days, p < 0.05
[7] = test system: P-PI3K/Akt in NMuMG cells; assay: Western blot, phosphorylation of PI3K/Akt in NMuMG; assay type: cell-based, murine; conditions: maximum of dose response
[8] = test system: PI3K/Akt and p44/42 MAPK signaling pathways; assay: CTX/PTX sensitivity assay; assay type: cell-based

With `c1cc(CN2CCCNCCNCCCNCC2)ccc1CN1CCCNCCNCCCNCC1` [AMD3100] the “suppression of SCNH2 and APL-13 induced cell migration and invasion” value [1] was “effectively suppressed”.

With `O=c1cc(N2CCOCC2)oc2c(-c3ccccc3)cccc12` [LY294002] the “block of APL-13 induced phosphorylation of PI3K/Akt” value (PI3K/Akt in MCF-7 cells) was 75%, the “block of SCNH2 induced phosphorylation of PI3K/Akt” value (PI3K/Akt in MCF-7 cells) was 93% and the “inhibition of APL-13 induced phosphorylation of PI3K/Akt” value (PI3K/Akt in HMEC-1 cells) was 98%. The “inhibition of SCNH2 induced phosphorylation of PI3K/Akt” value (PI3K/Akt in HMEC-1 cells) was 96% and the “suppression of SCNH2 and APL-13 induced cell migration and invasion” value [1] was “effectively suppressed”.

`CC(C)(C)Cn1c(N)nc2ccc(-c3[nH]c(C(C)(C)C)nc3-c3ccc(F)cc3)nc21` [LY2228820] was tested, and the “suppression of SCNH2 and APL-13 induced cell migration and invasion” value [1] was “effectively suppressed”.

For `N#CC(=C(/N)Sc1ccccc1N)/C(C#N)=C(/N)Sc1ccccc1N` [U0126], the “suppression of APL-13 induced phosphorylation of p44/42 MAPK” value [2] was 97%, the “suppression of SCNH2 induced phosphorylation of p44/42 MAPK” value [2] was 97% and the “suppression of APL-13 induced phosphorylation of p44/42 MAPK” value [3] was 95%. The “suppression of SCNH2 induced phosphorylation of p44/42 MAPK” value [3] was 98% and the “suppression of SCNH2 and APL-13 induced cell migration and invasion” value [1] was “effectively suppressed”.

In the case of Apelin-13 [APL-13], the “maximum P-p44/42 MAPK compared to the control” value [4] was 5 folds, the “peptide response hierarchy in molar potency for mediating cell movement” value (HUVEC cells) was “SCNH2 > VEGF-A > APL-13” and the maximal stimulating concentration (HUVEC cells; cell migration, dose-response on HUVEC) was 10 nM. For the same molecule, the “neovascularization at all of the tested concentrations” value ([5]; angiogenic index, p < 0.005) was “dramatically induced neovascularization”, the “concentration inducing the maximum neovascularization” value ([5]; p < 0.005, no statistical difference to VEGF-A at 1 nM) was 100 nM and the “block of the binding of bSCNH2” value [6] was “ineffective”. The “concentration inducing maximal vessel sprouting” value (rat aortic rings) was 10 nM, the “maximum P-PI3K/Akt compared to the control” value [7] was 8 folds and the “effect of CTX on peptide signaling (kinase activation)” value ([8]; CTX treatment, Western blot) was “indifferent”. For the same molecule, the “effect of PTX on peptide signaling (kinase activation)” value ([8]; PTX pretreatment overnight, 100 pM peptide 10 min) was “sensitive”.

In the case of adrenomedullin [AM], the “block of the binding of bSCNH2” value [6] was “ineffective”.

arginine vasopressin [AVP] was tested, and the “block of the binding of bSCNH2” value [6] was “ineffective”.

“gastrin-releasing peptide (VPLPAGGGTVLTKMYPRGNHWAVGHLM-NH2; UniProt P07492 24-50, looked up) [GRP]” was tested, and the “block of the binding of bSCNH2” value [6] was “ineffective”.

“luteinizing hormone-releasing hormone [LHRH]” was tested, and the “block of the binding of bSCNH2” value [6] was “ineffective”.

With oxytocin [OXT] the “block of the binding of bSCNH2” value [6] was “ineffective”.

With “vascular endothelial growth factor A [VEGF-A]” the “peptide response hierarchy in molar potency for mediating cell movement” value (HUVEC cells) was “SCNH2 > VEGF-A > APL-13”.
